Measurements gathered from unrelated publications.
Target: Homeodomain-interacting protein kinase 1 (HIPK1, Homo sapiens, UniProt Q86Z02)

`Cn1cncc1[C@@](O)(COc1ccc(C#N)cc1-c1ccc(OC(F)(F)F)cc1)c1ccc(C#N)cc1` has a remaining binding of 79% (cell-free assay; competition with immobilised ligand; 1 µM).
For `O=c1[nH]c2ccccc2n1C1CCN(Cc2ccc(-c3[nH]c4cc5ncnc5cc4nc3-c3ccccc3)cc2)CC1`, the remaining signal was 106% (cell-free assay; 0.5 µM).
`Cc1nn(C)cc1-c1nc2c(N3CCN(Cc4ccc(Cl)cc4)CC3)c(Cl)cnc2[nH]1` gave a remaining binding of 66% (binding; competition with immobilised ligand; 1 µM).
`COc1ncccc1-c1cnn2ccc(N3CCN(C(=O)OC(C)C)CC3)nc12` gave a remaining binding of 92% (binding; competition with immobilised ligand; 1 µM).
`Cn1cc(-c2cc(F)cc(N3CCn4c(cc5c4CCCC5)C3=O)c2CO)cc(Nc2ccc(N3CCN(C4COC4)CC3)cn2)c1=O` gave an inhibition of 5% (enzyme activity; inhibitor; 0.1 µM).
With `CC(C)(C)c1cc(C=C(C#N)C#N)cc(Br)c1O` the remaining activity was 104% (enzyme activity; inhibitor; 0.5 µM).
With `Cn1cc(-c2cccc(N3CCc4c(sc5c4CC(C)(C)C5)C3=O)c2CO)cc(Nc2ccncn2)c1=O` the inhibition was -2% (enzyme activity; inhibitor; 1 µM).
`Nc1ncc(-c2nc(N3CCOCC3)nc(N3CCOCC3)n2)c(C(F)F)n1` gave a remaining binding of 69% (binding; competition with immobilised ligand; 10 µM).
